The target of experiment [1] is T1, Cannabinoid receptor 1 (Homo sapiens, UniProt P21554). The following applies: CHO, at 1 µM.
Experiment [2] addresses T1, Cannabinoid receptor 1. Put plainly: biochemical. The experiment is classed as cell-based, CHO.
Experiment [3] has as its target T2, Cannabinoid receptor 2 (Homo sapiens, UniProt P34972). Kind of experiment: Agonist activity at human CB2 receptor expressed in CHO cells assessed as inhibition of forskolin-stimulated cAMP accumulation using [3H]-cAMP at 1 uM after 5 mins by liquid scintillation counter relative to CP55940. The format is functional, cell-based. Background: Cyclic AMP is a second messenger, typically raised through Gs and lowered through Gi signalling.

The target in experiment [4] is T2, Cannabinoid receptor 2. Kind of experiment: Displacement of [3H]CP55,940 from human CB2 receptor expressed in CHO cells after 2 hrs by liquid scintillation counter. The experiment is classed as cell-based. (Displacement assays read how much labelled ligand stays bound in the presence of the test substance.)
Experiment [5] deals with T2, Cannabinoid receptor 2. Put plainly: Agonist activity at human CB2 receptor expressed in CHO cells assessed as inhibition of forskolin-stimulated cAMP accumulation using [3H]-cAMP after 5 mins by liquid scintillation counter. The format is functional, cell-based. In a few lines:
(§1)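 Intact CHO cells stably expressing the receptor (retrovirally transfected, kept in 0.2 mg/mL G418) were seeded 24 h ahead and preincubated 2 h at 37 °C in HBSS. Cells were lysed hot and cAMP was read by competition with [3H]cAMP for bovine adrenal binding protein, filtered and counted. EC50 came from full concentration-response curves, three independent experiments in duplicate.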

For experiment [6], the target named is T2, Cannabinoid receptor 2. Put plainly: Displacement of [3H]CP55,940 from human CB2 receptor expressed in CHO cells at 10 uM after 2 hrs by liquid scintillation counter. The experiment is classed as cell-based. The method in brief: (§2)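 The screen used CHO cell membranes expressing the human receptor (50 μg protein), [3H]CP55,940 at 0.1 nM final and compound at 10 μM in 50 mM Tris, 3 mM MgCl2, 0.1% BSA, pH 7.4, with 2.5% DMSO final. Incubation was 2 h at room temperature. Nonspecific binding was taken with 10 μM unlabeled CP55,940. Filtration through PEI-soaked GF/C filters was followed by scintillation counting, and the value is % inhibition of binding.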

Experiment [7] deals with T1, Cannabinoid receptor 1. Kind of experiment: Displacement of [3H]CP55,940 from human CB1 receptor expressed in CHO cells at 10 uM after 2 hrs by liquid scintillation counter. The experiment is classed as cell-based. The method in brief:
as §2

Experiment [8] deals with T1, Cannabinoid receptor 1. Put plainly: Agonist activity at human CB1 receptor expressed in CHO cells assessed as inhibition of forskolin-stimulated cAMP accumulation using [3H]-cAMP after 5 mins by liquid scintillation counter. The experiment is classed as functional, cell-based. The method in brief: as §1
A further experiment concerns CHO. Put plainly: Selectivity ratio of Ki for human CB1 receptor to Ki for human CB2 receptor expressed in CHO cells. The experiment is classed as cell-based.

This is an account of results in ChEMBL document CHEMBL2176868, “7-Alkyl-3-benzylcoumarins: a versatile scaffold for the development of potent and selective cannabinoid receptor agonists and antagonists” (J Med Chem, 2012).

What is called inhibition is the change of the read-out against control, counted positive when it falls. In general, pKi refers to −log10 of the Ki, conventionally taken in molar units. Higher therefore signals a small Ki. Usually pEC50 stands for the EC50 on a negative log10 scale, so that one unit is a factor of ten.

pEC50, pKi: −log10 of the molar value.

T2 sequence (P34972 whole entry): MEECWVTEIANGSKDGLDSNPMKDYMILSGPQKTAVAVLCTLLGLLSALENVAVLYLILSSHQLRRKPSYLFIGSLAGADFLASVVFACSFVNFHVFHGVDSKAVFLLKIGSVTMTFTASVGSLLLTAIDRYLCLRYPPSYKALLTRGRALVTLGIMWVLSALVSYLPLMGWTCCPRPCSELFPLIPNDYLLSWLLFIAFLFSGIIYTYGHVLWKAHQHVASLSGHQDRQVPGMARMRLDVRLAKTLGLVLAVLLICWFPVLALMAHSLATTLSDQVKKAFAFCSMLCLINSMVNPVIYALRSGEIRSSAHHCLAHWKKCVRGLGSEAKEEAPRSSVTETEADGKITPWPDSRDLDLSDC
T1 sequence (P21554 whole entry): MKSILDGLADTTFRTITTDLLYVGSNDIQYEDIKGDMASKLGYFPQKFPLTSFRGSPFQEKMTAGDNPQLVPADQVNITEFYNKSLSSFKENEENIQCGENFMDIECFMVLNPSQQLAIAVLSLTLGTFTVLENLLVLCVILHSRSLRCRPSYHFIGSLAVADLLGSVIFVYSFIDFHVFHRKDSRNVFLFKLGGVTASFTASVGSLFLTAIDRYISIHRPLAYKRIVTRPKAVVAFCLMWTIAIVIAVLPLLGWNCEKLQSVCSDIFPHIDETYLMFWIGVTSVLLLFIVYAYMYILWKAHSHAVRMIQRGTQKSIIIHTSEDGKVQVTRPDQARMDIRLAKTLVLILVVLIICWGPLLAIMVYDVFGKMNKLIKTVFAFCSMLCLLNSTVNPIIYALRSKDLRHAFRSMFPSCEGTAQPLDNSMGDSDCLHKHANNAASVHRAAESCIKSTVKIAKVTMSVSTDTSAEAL

On to `CCCCCc1cc(O)c2cc(Cc3cccc(C)c3)c(=O)oc2c1`, for which the inhibition against Cannabinoid receptor 1 [1] was found to be 42%; at Cannabinoid receptor 2 [3], 10%. In addition, the pKi at Cannabinoid receptor 1 [2] was 5.66; at Cannabinoid receptor 2 [4] it was 5.75.

`CCCCCc1cc(O)c2cc(Cc3cccc(O)c3)c(=O)oc2c1`: the inhibition against Cannabinoid receptor 1 [1] and at Cannabinoid receptor 2 [3] was 0% each time. The negative logarithm of the Ki (pKi) at Cannabinoid receptor 1 [2] was 4.79; on Cannabinoid receptor 2 [4] it was 5.29.

Turning to `CCCCCCC(C)(C)c1cc(OC)c2cc(Cc3ccccc3)c(=O)oc2c1`, the inhibition against Cannabinoid receptor 1 [1] was found to be 27%; at Cannabinoid receptor 2 [3], 0%. Also, the values for the pKi on Cannabinoid receptor 1 [2] and at Cannabinoid receptor 2 [4] were 5.84 and 5.39, respectively.

As for `CCCCCCC(C)(C)c1cc(O)c2cc(Cc3ccccc3O)c(=O)oc2c1`, the pEC50 on Cannabinoid receptor 2 [5] was 7.27. Also, the inhibition stood at 0% against Cannabinoid receptor 1 [1] and 76% on Cannabinoid receptor 2 [3]. Also, the pKi on Cannabinoid receptor 1 [2] was 6.61; on Cannabinoid receptor 2 [4], 6.68.

Take `CCCCC1(c2cc(OC)c3cc(Cc4ccccc4OC)c(=O)oc3c2)CCCCC1`: the inhibition at Cannabinoid receptor 2 [6] was found to be 45%; on Cannabinoid receptor 1 [7], 42%. In addition, the pKi at Cannabinoid receptor 1 [2] and on Cannabinoid receptor 2 [4] was ≥ 5.00 each time.

For the compound `CCCCCc1cc(O)c2cc(Cc3ccccc3O)c(=O)oc2c1`, the values for the inhibition at Cannabinoid receptor 1 [1] and at Cannabinoid receptor 2 [3] were 109% and 0%, respectively. Also, the negative logarithm of the Ki (pKi) on Cannabinoid receptor 1 [2] was 5.01; at Cannabinoid receptor 2 [4], 5.32.

In the case of `CCCCCc1cc(O)c2cc(Cc3ccccc3Cl)c(=O)oc2c1`, the inhibition at Cannabinoid receptor 1 [1] amounted to 60%; on Cannabinoid receptor 2 [3] it was 2%. The pKi at Cannabinoid receptor 1 [2] was 4.72; on Cannabinoid receptor 2 [4] it was 5.71.

In the case of `COc1cccc(Cc2cc3c(OC)cc(CBr)cc3oc2=O)c1`, the inhibition turned out to be 23% on Cannabinoid receptor 1 [1] and 0% on Cannabinoid receptor 2 [3]. Also, the pKi on Cannabinoid receptor 1 [2] is 5.32; on Cannabinoid receptor 2 [4], 4.88.

On to `CCCCC1(c2cc(OC)c3cc(Cc4ccccc4OC)c(=O)oc3c2)CCCC1`, for which the inhibition on Cannabinoid receptor 1 [1] turned out to be 110%; on Cannabinoid receptor 2 [3] it was 3%. Besides, the pKi at Cannabinoid receptor 1 [2] is 6.22; at Cannabinoid receptor 2 [4] it was 5.94.

`COc1cccc(Cc2cc3c(OC)cc(CO[Si](c4ccccc4)(c4ccccc4)C(C)(C)C)cc3oc2=O)c1`: the inhibition was 4% on Cannabinoid receptor 2 [6] and 12% on Cannabinoid receptor 1 [7]. In addition, the pKi on Cannabinoid receptor 1 [2] and on Cannabinoid receptor 2 [4] was < 5.00 in each case.

For `CCCCCc1cc(OC)c2cc(Cc3ccccc3OC)c(=O)oc2c1`, the pEC50 at Cannabinoid receptor 2 [5] was 7.85; on Cannabinoid receptor 1 [8], 7.25. Further, the inhibition was 93% against Cannabinoid receptor 1 [1] and 106% at Cannabinoid receptor 2 [3]. The pKi at Cannabinoid receptor 1 [2] was 7.49; on Cannabinoid receptor 2 [4], 7.31.

Take `COc1cccc(Cc2cc3c(OC)cc(CO)cc3oc2=O)c1`: the inhibition amounted to 16% on Cannabinoid receptor 2 [6] and 8% on Cannabinoid receptor 1 [7]. Besides, the pKi at Cannabinoid receptor 1 [2] and on Cannabinoid receptor 2 [4] was < 5.00 each time.

Consider `CCCCCc1cc(OC)c2cc(Cc3cccc(C)c3)c(=O)oc2c1`, for which the inhibition against Cannabinoid receptor 1 [1] was 0%; on Cannabinoid receptor 2 [3] it was 50%. Also, the values for the pKi at Cannabinoid receptor 1 [2] and at Cannabinoid receptor 2 [4] were 6.15 and 6.41, respectively.

Take `CCCCCc1cc(OC)c2cc(Cc3ccccc3Cl)c(=O)oc2c1`: the inhibition against Cannabinoid receptor 1 [1] stood at 6%; at Cannabinoid receptor 2 [3], 47%. Besides, the pKi at Cannabinoid receptor 1 [2] was 7.48; at Cannabinoid receptor 2 [4] it was 6.73.

As to `CCCCCc1cc(OC)c2cc(Cc3cccc(OC)c3)c(=O)oc2c1`, the pEC50 at Cannabinoid receptor 2 [5] was 7.04; at Cannabinoid receptor 1 [8], 6.37. The inhibition is 58% on Cannabinoid receptor 1 [1] and 93% on Cannabinoid receptor 2 [3]. Besides, the pKi is 7.35 at Cannabinoid receptor 1 [2] and 6.84 at Cannabinoid receptor 2 [4].

`CCCCCc1cc(OC)c2cc(Cc3ccccc3C)c(=O)oc2c1`: the negative-log EC50 (pEC50) at Cannabinoid receptor 2 [5] is 6.67. Moreover, the figures for the inhibition against Cannabinoid receptor 1 [1] and at Cannabinoid receptor 2 [3] were 0% and 58%, respectively. Moreover, the results for the pKi at Cannabinoid receptor 1 [2] and at Cannabinoid receptor 2 [4] were 7.66 and 6.39, respectively.

On to `CCCCC1(c2cc(O)c3cc(Cc4ccccc4O)c(=O)oc3c2)CCCC1`, for which the pEC50 on Cannabinoid receptor 2 [5] is 7.32. The inhibition against Cannabinoid receptor 1 [1] is 18%; at Cannabinoid receptor 2 [3], 106%. For the same compound, the pKi at Cannabinoid receptor 1 [2] was 5.80; at Cannabinoid receptor 2 [4] it was 7.17.

As for `CCCCCCC(C)(C)c1cc(OC)c2cc(Cc3ccccc3OC)c(=O)oc2c1`, the inhibition at Cannabinoid receptor 1 [1] worked out at 0%; on Cannabinoid receptor 2 [3], 30%. The values for the pKi at Cannabinoid receptor 1 [2] and on Cannabinoid receptor 2 [4] were 5.99 and 5.52, respectively.

With `CCCCCCCC(C)(C)c1cc(OC)c2cc(Cc3ccccc3OC)c(=O)oc2c1`, the figures for the inhibition on Cannabinoid receptor 2 [6] and on Cannabinoid receptor 1 [7] were 47% and 51%, respectively. For the same compound, the pKi on Cannabinoid receptor 1 [2] and at Cannabinoid receptor 2 [4] was 5.00 in each case.

`CCCCCc1cc(O)c2cc(Cc3cccc(Cl)c3)c(=O)oc2c1`: the inhibition at Cannabinoid receptor 1 [1] turned out to be 70%; at Cannabinoid receptor 2 [3] it was 0%. The pKi was 5.19 at Cannabinoid receptor 1 [2] and 5.66 on Cannabinoid receptor 2 [4].

With `Cc1cc(O)c2cc(Cc3ccccc3C)c(=O)oc2c1`, the results for the inhibition on Cannabinoid receptor 2 [6] and on Cannabinoid receptor 1 [7] were 38% and 34%, respectively. Further, the pKi at Cannabinoid receptor 1 [2] and on Cannabinoid receptor 2 [4] was < 5.00 in each case.

Consider `Cc1ccc(C(C)C)c2cc(Cc3ccccc3O)c(=O)oc12`, for which the inhibition on Cannabinoid receptor 2 [6] is 24%; on Cannabinoid receptor 1 [7], 31%. Moreover, the pKi on Cannabinoid receptor 1 [2] and at Cannabinoid receptor 2 [4] was < 5.00 throughout.

Regarding `CCCCCc1cc(OC)c2cc(Cc3ccccc3)c(=O)oc2c1`, the inhibition was 58% against Cannabinoid receptor 1 [1] and 47% at Cannabinoid receptor 2 [3]. Also, the pKi is 5.72 on Cannabinoid receptor 1 [2] and 6.57 at Cannabinoid receptor 2 [4]. In addition, in the experiment on CHO, the Ratio Ki was found to be 7.

As for `CCCCCc1cc(O)c2cc(Cc3ccccc3)c(=O)oc2c1`, the inhibition at Cannabinoid receptor 1 [1] and on Cannabinoid receptor 2 [3] was 0% each time. In addition, the pKi was 5.90 at Cannabinoid receptor 1 [2] and 5.77 at Cannabinoid receptor 2 [4].

Consider `CCCCCCC(C)(C)c1cc(O)c2cc(Cc3ccccc3)c(=O)oc2c1`, for which the inhibition at Cannabinoid receptor 1 [1] was 84%; on Cannabinoid receptor 2 [3], 32%. In addition, the pKi at Cannabinoid receptor 1 [2] is 5.58; at Cannabinoid receptor 2 [4] it was 6.33.

Turning to `COc1cccc(Cc2cc3c(OC)cc(Br)cc3oc2=O)c1`, the inhibition turned out to be 0% on Cannabinoid receptor 1 [1], 0% on Cannabinoid receptor 2 [3] and 38% at Cannabinoid receptor 1 [7]. Moreover, the negative-log Ki (pKi) was < 5.00 on Cannabinoid receptor 1 [2] and 5.61 at Cannabinoid receptor 2 [4].

Take `Cc1ccc(Cc2cc3c(O)cc(C)cc3oc2=O)cc1`: the values for the inhibition on Cannabinoid receptor 2 [6] and at Cannabinoid receptor 1 [7] were 23% and 30%, respectively. For the same compound, the pKi on Cannabinoid receptor 1 [2] and on Cannabinoid receptor 2 [4] was < 5.00 throughout.

Consider `CCCCCc1cc(O)c2cc(Cc3ccccc3C)c(=O)oc2c1`, for which the values for the inhibition at Cannabinoid receptor 1 [1] and at Cannabinoid receptor 2 [3] were 9% and 12%, respectively. For the same compound, the pKi is 5.79 at Cannabinoid receptor 1 [2] and 5.45 on Cannabinoid receptor 2 [4].

For the compound `CCCCCc1cc(OC)c2cc(Cc3cccc(Cl)c3)c(=O)oc2c1`, the inhibition is 0% on Cannabinoid receptor 1 [1] and 40% on Cannabinoid receptor 2 [3]. Besides, the pKi was 6.20 on Cannabinoid receptor 1 [2] and 6.46 at Cannabinoid receptor 2 [4].

Regarding `CCCCC1(c2cc(O)c3cc(Cc4ccccc4O)c(=O)oc3c2)CCCCC1`, the pEC50 at Cannabinoid receptor 2 [5] was 6.75. Also, the values for the inhibition on Cannabinoid receptor 1 [1] and on Cannabinoid receptor 2 [3] were 0% and 76%, respectively. Also, the pKi at Cannabinoid receptor 1 [2] was 5.31; on Cannabinoid receptor 2 [4], 7.31. The Ratio Ki in the experiment with CHO turned out to be 100.

Consider `CCCCCCCC(C)(C)c1cc(O)c2cc(Cc3ccccc3O)c(=O)oc2c1`, for which the inhibition is 0% against Cannabinoid receptor 1 [1] and 52% at Cannabinoid receptor 2 [3]. Moreover, the figures for the pKi at Cannabinoid receptor 1 [2] and at Cannabinoid receptor 2 [4] were 5.93 and 6.53, respectively.

Turning to `COc1cccc(Cc2cc3c(OC)cccc3oc2=O)c1`, the values for the inhibition at Cannabinoid receptor 2 [6] and against Cannabinoid receptor 1 [1] were 27% and 0%, respectively. For the same compound, the pKi at Cannabinoid receptor 1 [2] was 4.68; on Cannabinoid receptor 2 [4] it was < 5.00.
